From ChEMBL document CHEMBL4020708, “Studies of CDK 8/19 inhibitors: Discovery of novel and selective CDK8/19 dual inhibitors and elimination of their CYP3A4 time-dependent inhibition potential” (Bioorg Med Chem, 2017)
Values after ≈ are worked out from the molar mass of the structure shown. Active and inactive are the calls of the source. The rule behind the calls is not given here.

How the values were obtained:
[1] = MRT in mouse at 1 mg/kg, po administered as cassette dose measured up to 8 hrs by LC/MS/MS analysis; assay type: ADME, organism-based; conditions: in vivo
Method in brief: (§1)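 Cassette dosing to non-fasted mice, 1 mg/kg po (0–8 h). Plasma obtained from blood by centrifugation, deproteinized with acetonitrile, centrifuged, and the supernatant analysed by LC/MS/MS.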

CDK8/Cyclin C = CDK8/Cyclin C (Homo sapiens, UniProt P49336); assay: Inhibition of kinase tracer 236 binding to full length N terminal GST-tagged human CDK8 (1 to 464 end residues) /CycC ( 1 to 283 end residues) expressed in baculovirus expression system after 60 min by TR-FRET assay
Sequence of CDK8/Cyclin C (P49336 whole entry): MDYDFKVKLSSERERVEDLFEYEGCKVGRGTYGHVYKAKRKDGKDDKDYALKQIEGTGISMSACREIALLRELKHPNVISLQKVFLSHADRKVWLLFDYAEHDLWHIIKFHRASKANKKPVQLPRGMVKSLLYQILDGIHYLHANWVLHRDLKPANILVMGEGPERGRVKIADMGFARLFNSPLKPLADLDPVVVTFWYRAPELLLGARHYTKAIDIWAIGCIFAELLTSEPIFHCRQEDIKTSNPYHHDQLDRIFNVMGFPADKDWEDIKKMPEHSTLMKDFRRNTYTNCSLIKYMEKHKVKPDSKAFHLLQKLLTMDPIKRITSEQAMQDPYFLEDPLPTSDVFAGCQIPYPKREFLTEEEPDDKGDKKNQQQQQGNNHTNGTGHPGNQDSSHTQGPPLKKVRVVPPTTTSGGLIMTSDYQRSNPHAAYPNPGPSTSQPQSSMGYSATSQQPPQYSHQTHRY
Sequence of CDK8/Cyclin C (P24863 whole entry, further chain): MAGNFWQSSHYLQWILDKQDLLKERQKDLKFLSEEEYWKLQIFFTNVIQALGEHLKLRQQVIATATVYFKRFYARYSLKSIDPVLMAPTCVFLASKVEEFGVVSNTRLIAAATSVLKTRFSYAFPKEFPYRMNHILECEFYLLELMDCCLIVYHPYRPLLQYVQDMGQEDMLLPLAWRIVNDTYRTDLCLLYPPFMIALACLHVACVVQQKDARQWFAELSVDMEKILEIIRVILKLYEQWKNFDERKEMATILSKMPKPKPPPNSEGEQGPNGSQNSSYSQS
Method in brief: (§2)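 TR-FRET ligand displacement using 20 nM GST-CDK8/CycC or GST-CDK19/CycC, 20 nM Kinase Tracer 236 and Tb-anti-GST antibody. Buffer 25 mM HEPES, 10 mM MgCl₂, 2 mM DTT, 0.01% Tween-20. Incubated 60 min at rt.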

[2] = target: T1, Cyclin-dependent kinase 8 (Homo sapiens, UniProt P49336); assay: Inhibition of CDK8 in human SW480 cells assessed as reduction in IFN-gamma induced STAT1 phosphorylation at Ser727 residues preincubated for 2 hrs followed by IFN-gamma addition measured after 1 hr by In-cell western assay; assay type: cell-based
T1 sequence (P49336 whole entry): as the sequence (P49336 whole entry) above
Method in brief: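 SW480 cells kept in L-15 with 10% FBS at 37 °C and plated at 6000 cells/well overnight. Compound applied 2 h, then 10 ng/mL IFN-γ for 1 h. Cells fixed, permeabilized and blocked, then probed overnight at 4 °C with anti-pSTAT1 Ser727. IRDye 800CW secondary plus DRAQ5 for DNA, Odyssey imaging.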

[3] = target: Cyclin-C/Cyclin-dependent kinase 19 (Homo sapiens, UniProt Q9BWU1); assay: Inhibition of kinase tracer 236 binding to GST-tagged CDK19/CycC (unknown origin) after 60 min by TR-FRET assay; assay type: protein-complex assay; method in brief: as §2
Sequence of Cyclin-C/Cyclin-dependent kinase 19 (Q9BWU1 whole entry): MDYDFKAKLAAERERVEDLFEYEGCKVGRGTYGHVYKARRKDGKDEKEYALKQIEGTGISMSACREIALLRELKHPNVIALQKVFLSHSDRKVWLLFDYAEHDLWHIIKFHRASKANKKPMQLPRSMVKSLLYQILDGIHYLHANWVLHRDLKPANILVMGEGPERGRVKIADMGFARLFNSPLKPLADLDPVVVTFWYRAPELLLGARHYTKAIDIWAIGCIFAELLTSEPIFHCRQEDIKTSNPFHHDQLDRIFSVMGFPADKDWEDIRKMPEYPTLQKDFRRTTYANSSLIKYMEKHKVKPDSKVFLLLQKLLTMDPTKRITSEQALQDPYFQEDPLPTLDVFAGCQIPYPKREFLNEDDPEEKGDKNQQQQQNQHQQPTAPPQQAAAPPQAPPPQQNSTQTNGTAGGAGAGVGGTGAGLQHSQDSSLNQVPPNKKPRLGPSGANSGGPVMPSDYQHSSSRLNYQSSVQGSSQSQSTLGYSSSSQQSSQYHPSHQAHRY
Sequence of Cyclin-C/Cyclin-dependent kinase 19 (P24863 whole entry, further chain): as the sequence (P24863 whole entry, further chain) above

[4] = AUC (0 to 8 hrs) in mouse at 1 mg/kg, po administered as cassette dose by LC/MS/MS analysis; assay type: ADME, organism-based; design: time < 8 hr, dose 1 mg/kg, route oral; conditions: in vivo; method in brief: as §1
[5] = Total clearance in mouse at 1 mg/kg, po administered as cassette dose measured up to 8 hrs by LC/MS/MS analysis; assay type: ADME, organism-based; conditions: in vivo
[6] = Solubility of the compound at pH 6.8; assay type: physicochemical; conditions: buffer
Method in brief: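 Compound added from DMSO solution to JP 2nd disintegration fluid (pH 6.8) and incubated. Precipitate removed by filtration, and filtrate concentration measured by plate reader or HPLC.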

Plasma [7] = assay: Drug metabolism in mouse plasma assessed as formation of (E)-3-(4-(1H-pyrazol-4-yl)pyridin-3-yl)-N-(4-(morpholinomethyl)phenyl)acrylamide at 1 mg/kg, po administered as cassette dose measured up to 8 hrs by LC/MS/MS analysis; assay type: ADME, organism-based; conditions: in vivo; method in brief: as §1
CYP3A4 = CYP3A4 (Homo sapiens, UniProt P08684); assay: Time-dependent inhibition of CYP3A4 in human liver microsomes assessed as reduction in testosterone to 6beta-hydroxytestosterone conversion by measuring remaining activity at 30 uM preincubated for 60 mins followed by testosterone addition measured after 20 mins in presence of NADPH by UPLC analysis relative to control; assay type: ADME; conditions: probe testosterone (6beta-hydroxylation), read-out: Activity
Sequence of CYP3A4 (P08684 whole entry): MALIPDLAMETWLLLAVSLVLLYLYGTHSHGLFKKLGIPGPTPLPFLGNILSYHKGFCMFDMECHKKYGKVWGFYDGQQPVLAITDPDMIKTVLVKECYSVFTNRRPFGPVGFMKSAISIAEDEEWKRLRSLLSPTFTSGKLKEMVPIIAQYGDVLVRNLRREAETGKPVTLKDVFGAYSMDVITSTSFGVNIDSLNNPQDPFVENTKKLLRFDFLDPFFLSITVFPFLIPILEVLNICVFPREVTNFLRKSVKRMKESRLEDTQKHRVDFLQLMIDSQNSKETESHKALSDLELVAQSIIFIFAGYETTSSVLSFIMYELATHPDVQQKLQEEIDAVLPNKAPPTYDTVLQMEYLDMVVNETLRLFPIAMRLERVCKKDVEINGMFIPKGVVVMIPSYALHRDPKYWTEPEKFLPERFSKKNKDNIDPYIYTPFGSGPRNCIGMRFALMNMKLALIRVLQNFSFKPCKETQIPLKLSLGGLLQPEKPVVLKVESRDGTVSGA
Method in brief: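 Compound at 30 μM preincubated with human liver microsomes in phosphate buffer pH 7.4 at 37 °C for 0 or 60 min with an NADPH-generating system. Testosterone then added for 20 min, and 6β-hydroxytestosterone measured by UPLC. Activity expressed as % of DMSO control; % remaining taken after 60 min preincubation.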

Plasma [8] = assay: Drug metabolism in mouse plasma assessed as formation of (E)-N-(4-((2-hydroxyethylamino)methyl)phenyl)-3-(4-(1-methyl-1H-pyrazol-4-yl)pyridin-3-yl)acrylamide at 1 mg/kg, po administered as cassette dose measured up to 8 hrs by LC/MS/MS analysis; assay type: ADME, organism-based; conditions: in vivo; method in brief: as §1
[9] = Oral bioavailability in mouse at 1 mg/kg administered as cassette dose measured up to 8 hrs by LC/MS/MS analysis; assay type: ADME, organism-based; conditions: in vivo
Method in brief: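 Bioavailability from mouse cassette dosing, 0.1 mg/kg iv and 1 mg/kg po, non-fasted animals. Plasma was deproteinized with acetonitrile and compound quantified by LC/MS/MS.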

[10] = Cmax in mouse at 1 mg/kg, po administered as cassette dose measured up to 8 hrs by LC/MS/MS analysis; assay type: ADME, organism-based; design: dose 1 mg/kg, route oral; conditions: in vivo; method in brief: as §1
Liver [11] = assay: Intrinsic clearance in mouse liver microsomes at 1 umol/L after 15 to 30 mins in presence of NADPH by LC/MS/MS analysis; assay type: ADME, microsome; conditions: 1 µM
Method in brief: (§3)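 Human or mouse liver microsomes at 0.2 mg/mL protein in 50 mmol/L phosphate buffer pH 7.4 with 1 μmol/L compound. Reaction started with an NADPH-generating system and stopped at 15 and 30 min with acetonitrile. LC/MS/MS readout. Intrinsic clearance taken as initial metabolic velocity (slope of concentration-time) divided by compound concentration.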

Liver [12] = assay: Intrinsic clearance in human liver microsomes at 1 umol/L after 15 to 30 mins in presence of NADPH by LC/MS/MS analysis; assay type: ADME, microsome; conditions: 1 µM; method in brief: as §3
Plasma [13] = assay: Drug metabolism in mouse plasma assessed as formation of (E)-3-(4-(1-methyl-1H-pyrazol-4-yl)pyridin-3-yl)-N-(4-((3-oxomorpholino)methyl)phenyl)acrylamide at 1 mg/kg, po administered as cassette dose measured up to 8 hrs by LC/MS/MS analysis; assay type: ADME, organism-based; conditions: in vivo; method in brief: as §1
Plasma [14] = assay: Drug metabolism in mouse plasma assessed as formation of (E)-4-(1-methyl-1H-pyrazol-4-yl)-3-(3-(4-(morpholinomethyl)phenylamino)-3-oxoprop-1-enyl)pyridine 1-oxide at 1 mg/kg, po administered as cassette dose measured up to 8 hrs by LC/MS/MS analysis; assay type: ADME, organism-based; conditions: in vivo; method in brief: as §1
Mus musculus [15] = assay: Toxicity in C.B17/Icr-scid/scid Jcl mouse xenografted with human RPMI8226 cells assessed as change in body weight at 15 mg/kg, po bid after 2 weeks; assay type: organism-based; conditions: in vivo, 336 h
Method in brief: (§4)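 Female C.B17/Icr-scid/scid Jcl mice, five weeks old, implanted sc in one flank with 1×10^7 RPMI-8226 cells in HBSS:Matrigel 1:1. When tumors reached about 80–140 mm³, dosed po b.i.d. at 15 or 30 mg/kg for 14 days. Caliper volume (0.5×length×width²) and body weight measured twice weekly. Tumor growth expressed as T/C vs vehicle. Mean ± se.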

[16] = target: T1, Cyclin-dependent kinase 8; assay: Inhibition of CDK8 in human SW480 cells assessed as reduction in STAT1 phosphorylation at Ser727 residues up to 30 nM after 1 day by Western blot method; assay type: cell-based
Method in brief: (§5)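 Cell pellets were lysed in 62.5 mM Tris-Cl (pH 7.5), 1% SDS and 5% glycerol, then boiled at 95 °C for 5 min. 5 ug total protein was run on SDS-polyacrylamide gels, transferred and probed for total STAT1 and phospho-STAT1 Ser727. Detection used HRP-conjugated secondary antibodies and ECL plus chemiluminescence.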

RPMI-8226 [17] = assay: Antitumor activity against human RPMI8226 cells xenografted in C.B17/Icr-scid/scid Jcl mouse assessed as tumor growth at 15 mg/kg, po bid after 2 weeks relative to control; assay type: functional; method in brief: as §4
Mus musculus [18] = assay: Toxicity in C.B17/Icr-scid/scid Jcl mouse xenografted with human RPMI8226 cells assessed as change in body weight at 30 mg/kg, po bid after 2 weeks relative to control; assay type: organism-based; conditions: in vivo, 336 h; method in brief: as §4
EOL1 = assay: Antiproliferative activity against human EOL-1 cells after 168 hrs by Celltiter-Glo luminescent assay; assay type: functional; conditions: EOL1, 168 h
Method in brief: (§6)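 Cells seeded at 5×10^2 per well. Compound added 24 h later at an appropriate concentration and incubated 168 h. Viability read by CellTiter-Glo luminescence after 20 min. Nuclear count by CyQuant Direct fluorescence after 1 h.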

[19] = target: T1, Cyclin-dependent kinase 8; assay: Inhibition of CDK8 in human EOL1 cells assessed as reduction in STAT1 phosphorylation at Ser727 residues up to 30 nM after 1 day by Western blot method; assay type: cell-based; method in brief: as §5
RPMI-8226 [20] = assay: Antiproliferative activity against human RPMI8226 cells after 168 hrs by Celltiter-Glo luminescent assay; assay type: functional; conditions: RPMI-8226, 168 h; method in brief: as §6
RPMI-8226 [21] = assay: Antitumor activity against human RPMI8226 cells xenografted in C.B17/Icr-scid/scid Jcl mouse assessed as tumor growth at 30 mg/kg, po bid after 2 weeks relative to control; assay type: functional; method in brief: as §4
Mus musculus [22] = assay: In vivo inhibition of STAT1 phosphorylation at Ser727 residues in C.B17/Icr-scid/scid Jcl mouse xenografted with human RPMI8226 cells at 15 to 30 mg/kg, po bid treated for 2 weeks measured over 2 to 8 hrs post dose by Western blot analysis; assay type: functional, organism-based
Method in brief: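 Xenografted mice dosed po b.i.d. at 15 or 30 mg/kg for 2 weeks, sampled 2 h and 8 h post-dose on the final day. Samples lysed in Tris-SDS-glycerol buffer and boiled 95 °C for 5 min. 5 ug protein run on SDS-PAGE and blotted for STAT1 and phospho-STAT1 Ser727. HRP secondary with ECL detection.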

[23] = target: T1, Cyclin-dependent kinase 8; assay: Inhibition of CDK8 in human RPMI8226 cells assessed as reduction in STAT1 phosphorylation at Ser727 residues up to 30 nM after 1 day by Western blot method; assay type: cell-based; method in brief: as §5

Structure (SMILES) | MRT [1] | IC50 (CDK8/Cyclin C) | EC50 [2] | AUC(0-t) at 8 h [4] | solubility [6] | activity at 20 min, 30 µM (CYP3A4) | bioavailability [9] | Cmax [10] | intrinsic clearance (Liver [11]) | microsomal intrinsic clearance (Liver [12]) | also measured
Cn1cc(-c2ccncc2/C=C/C(=O)Nc2ccc(CN3CCOCC3)cc2)cn1 | 1.5 h | 6.5 nM | 13 nM | 76.9 ng·h/mL | 68 µg/mL (≈ 169 µM) | 81% | 21.9% | 47.5 ng/mL | 77 µL/min/mg | 22 µL/min/mg | IC50 [3]: 15 nM; CL/F [5]: 49.5 mL/min/kg; Drug metabolism (Plasma [7]): Metabolite_Detected; Drug metabolism (Plasma [8]): Metabolite_Detected; Drug metabolism (Plasma [13]): Metabolite_Detected; Drug metabolism (Plasma [14]): Metabolite_Detected
O=C(/C=C/c1cnccc1-c1cnn(C2CC2)c1)Nc1ccc(CN2CC(F)(F)C2)cc1 | 1.6 h | 2.5 nM | 8.4 nM | 370 ng·h/mL | 30 µg/mL (≈ 68.9 µM) | 99% | 22.5% | 321 ng/mL | 97 µL/min/mg | 15 µL/min/mg | Activity (Mus musculus [15]): Non-Toxic; inhibition [16]: Active; T/C (RPMI-8226 [17]): 29%; Activity (Mus musculus [18]): 12%; GI50 (EOL1): 6.5 nM; inhibition [19]: Active; GI50 (RPMI-8226 [20]): 21 nM; T/C (RPMI-8226 [21]): -2%; inhibition (Mus musculus [22]): Active; inhibition [23]: Active
